The values below come from ChEMBL document CHEMBL1135819, “N-[3-(1H-imidazol-4-ylmethyl)phenyl]ethanesulfonamide (ABT-866, 1),(1) a novel alpha(1)-adrenoceptor ligand with an enhanced in vitro and in vivo profile relative to phenylpropanolamine and midodrine” (J Med Chem, 2002).

The structures appear in SMILES notation. pEC50, pKi: −log10 of the molar value. Active and inactive are the calls of the source. No cut-off for these calls is given here.

Test [1] has as its target T1, Alpha-1D adrenergic receptor (Rattus norvegicus, UniProt P23944).
T1 sequence (P23944 whole entry): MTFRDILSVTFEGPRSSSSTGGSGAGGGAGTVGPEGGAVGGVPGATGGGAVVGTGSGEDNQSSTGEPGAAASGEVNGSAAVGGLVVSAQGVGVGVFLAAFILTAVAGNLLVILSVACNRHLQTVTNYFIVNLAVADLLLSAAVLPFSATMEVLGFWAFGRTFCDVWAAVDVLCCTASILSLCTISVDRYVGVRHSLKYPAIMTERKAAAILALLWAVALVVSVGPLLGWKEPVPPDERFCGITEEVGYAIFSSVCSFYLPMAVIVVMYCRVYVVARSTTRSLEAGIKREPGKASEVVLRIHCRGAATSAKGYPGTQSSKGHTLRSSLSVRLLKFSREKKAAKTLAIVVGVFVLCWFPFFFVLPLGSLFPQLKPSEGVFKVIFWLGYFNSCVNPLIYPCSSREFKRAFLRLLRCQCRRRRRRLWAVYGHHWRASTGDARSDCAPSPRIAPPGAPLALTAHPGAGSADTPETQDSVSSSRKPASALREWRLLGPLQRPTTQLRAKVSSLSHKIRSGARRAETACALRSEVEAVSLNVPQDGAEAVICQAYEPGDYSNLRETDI
In words: Binding affinity towards rat cloned Alpha-1D adrenergic receptor; value ranges from (1.3 -1.6).

The species entered for test [2] is Rattus norvegicus. In words: (§1) In vitro percent efficacy of compound was tested in rat aorta. It is filed as functional. In short, it runs like this:
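Isolated tissue contraction: agonist dose–response curves run in rat aorta (α1D) and rat spleen (α1B). Efficacy is the percent response relative to phenylephrine. EC50 is taken as the dose contracting the tissue 50%. Data reported ± SEM.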

The species entered for the next test is Oryctolagus cuniculus. Nature of the test: In vitro percent efficacy of compound was tested in rabbit urethra. It is filed as functional.
Test [3] concerns the target T2, Alpha-1B adrenergic receptor (Mesocricetus auratus, UniProt P18841).
T2 sequence (P18841 whole entry): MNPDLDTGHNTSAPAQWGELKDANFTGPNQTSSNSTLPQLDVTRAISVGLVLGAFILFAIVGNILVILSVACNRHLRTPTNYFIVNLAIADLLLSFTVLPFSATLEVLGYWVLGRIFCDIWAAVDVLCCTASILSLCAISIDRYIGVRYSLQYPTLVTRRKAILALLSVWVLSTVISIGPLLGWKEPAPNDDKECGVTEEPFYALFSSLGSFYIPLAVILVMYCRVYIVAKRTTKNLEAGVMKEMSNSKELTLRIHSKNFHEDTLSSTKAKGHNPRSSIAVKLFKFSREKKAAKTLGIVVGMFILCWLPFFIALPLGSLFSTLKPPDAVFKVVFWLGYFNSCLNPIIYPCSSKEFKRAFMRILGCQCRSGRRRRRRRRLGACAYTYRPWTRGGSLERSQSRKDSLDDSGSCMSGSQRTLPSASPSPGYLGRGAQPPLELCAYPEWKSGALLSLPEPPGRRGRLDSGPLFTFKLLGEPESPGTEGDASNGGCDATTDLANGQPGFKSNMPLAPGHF
Nature of the test: Binding affinity towards hamster cloned Alpha-1B adrenergic receptor; value ranges from (2.0 -4.4). More on the design: species or system Cricetulus griseus.

The subject of test [4] is Canis familiaris. Nature of the test: Dose corresponding to a 20 mmHg increase in mean arterial pressure (MAP) was determined in vivo in isoflurane anesthetized female beagles. It is filed as functional, Canis lupus familiaris, Beagle, Artery. In short, it runs like this:
(§2)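 Female beagles under isoflurane anesthesia; MAP by chronically implanted telemetry transducer/transmitter, IUP by urethral catheter, recorded simultaneously. Increasing iv doses given; maximal effect of each dose taken within 1 min of dosing. Doses giving 5 mmHg IUP rise (IUP ED5) and 20 mmHg MAP rise (MAP ED20) calculated, nmol/kg, mean ± SEM, n ≥ 4.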

Test [5] deals with Canis familiaris. Nature of the test: Dose corresponding to a 5 mmHg increase in Intraurethral pressure (IUP) was determined in vivo in isoflurane anesthetized female beagles. In kind it is functional, Canis lupus familiaris, Beagle. The essentials:
as §2

For test [6], the target named is T3, Alpha-1B adrenergic receptor (Rattus norvegicus) (UniProt P15823).
T3 sequence (whole entry): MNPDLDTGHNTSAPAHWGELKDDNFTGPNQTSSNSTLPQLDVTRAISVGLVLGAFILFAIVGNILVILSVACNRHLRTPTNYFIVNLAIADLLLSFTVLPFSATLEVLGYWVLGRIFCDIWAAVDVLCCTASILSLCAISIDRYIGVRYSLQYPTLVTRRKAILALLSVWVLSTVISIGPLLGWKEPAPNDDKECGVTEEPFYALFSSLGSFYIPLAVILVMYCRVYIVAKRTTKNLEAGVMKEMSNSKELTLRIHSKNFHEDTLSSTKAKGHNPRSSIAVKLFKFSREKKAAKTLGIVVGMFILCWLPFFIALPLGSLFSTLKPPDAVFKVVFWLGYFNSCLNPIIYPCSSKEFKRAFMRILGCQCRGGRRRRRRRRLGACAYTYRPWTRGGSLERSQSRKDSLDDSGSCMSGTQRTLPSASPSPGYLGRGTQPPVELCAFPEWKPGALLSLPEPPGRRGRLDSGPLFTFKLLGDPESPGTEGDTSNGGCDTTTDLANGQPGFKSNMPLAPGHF
Nature of the test: Effective concentration in vitro against rat spleen Alpha-1B adrenergic receptor (EC50 < 15%) at a concentration of 10 uM; NA is not active. In kind it is tissue-based.

Test [7] concerns the target T4, Alpha-1B adrenergic receptor (Rattus norvegicus, UniProt P15823).
T4 sequence (P15823 whole entry): T3 sequence (whole entry)
Nature of the test: Antagonistic activity against Alpha-1B adrenergic receptor determined using phenylephrine challenge in rat spleen isolated tissues. It is filed as functional, tissue-based. Particulars: read-out: pA2 (converted).

Test [8] has as its target T1, Alpha-1D adrenergic receptor. Nature of the test: Antagonistic activity against Alpha-1D adrenergic receptor determined using phenylephrine challenge in rat aorta isolated tissues. The settings on record: read-out: pA2 (converted). It is filed as functional, tissue-based.
Test [9] concerns the target T5, Alpha-1A adrenergic receptor (Rattus norvegicus, UniProt P43140).
T5 sequence (P43140 whole entry): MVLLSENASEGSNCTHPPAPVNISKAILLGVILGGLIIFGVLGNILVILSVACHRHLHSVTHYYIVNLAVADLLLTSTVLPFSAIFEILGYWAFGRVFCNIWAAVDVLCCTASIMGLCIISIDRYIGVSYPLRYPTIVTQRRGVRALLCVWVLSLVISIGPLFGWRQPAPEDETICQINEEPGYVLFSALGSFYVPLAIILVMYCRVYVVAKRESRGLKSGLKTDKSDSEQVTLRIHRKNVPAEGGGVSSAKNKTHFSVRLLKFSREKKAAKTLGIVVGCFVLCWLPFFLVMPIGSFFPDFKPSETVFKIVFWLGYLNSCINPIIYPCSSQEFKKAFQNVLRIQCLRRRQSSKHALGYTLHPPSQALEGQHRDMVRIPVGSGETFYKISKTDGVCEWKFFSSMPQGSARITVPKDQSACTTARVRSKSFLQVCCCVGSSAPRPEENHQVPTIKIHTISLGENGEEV
In words: Binding affinity towards rat submaxillary gland Alpha-1 adrenergic receptor; value ranges from (0.12 - 0.15).

The species entered for test [10] is Rattus norvegicus. In words: In vitro percent efficacy of compound was tested rat spleen. It is filed as functional.
In test [11] the target is T5, Alpha-1A adrenergic receptor. Nature of the test: Binding affinity towards rat submaxillary gland Alpha-1 adrenergic receptor; value ranges from (6.2 - 15).
In test [12] the target is T2, Alpha-1B adrenergic receptor. In words: Binding affinity towards hamster cloned Alpha-1B adrenergic receptor mean;value ranges from( 6.4 -14). The arrangement: species or system Cricetulus griseus.
The target in test [13] is T4, Alpha-1B adrenergic receptor. Nature of the test: Effective concentration in vitro against rat spleen Alpha-1B adrenergic receptor indicates EC50 < 15% at a concentration of 10 uM. In kind it is tissue-based.
The species named for test [14] is Rattus norvegicus. The description is as §1. In kind it is functional. The source holds these as a separate data set.
Test [15] deals with T1, Alpha-1D adrenergic receptor. Nature of the test: Binding affinity towards rat cloned Alpha-1D adrenergic receptor; value ranges from (5.5 -13).
Test [16] has the same target. In words: Effective concentration in vitro against rat aorta Alpha-1D adrenergic receptor;* indicates EC50 < 15% at a concentration of 10 uM. In kind it is tissue-based.
Test [17] has the same target. In words: Binding affinity towards rat cloned Alpha-1D adrenergic receptor; value ranges from (1.5 - 1.9).
Test [18] is filed under the species Rattus norvegicus. In words: In vitro percent efficacy of compound was tested in rat spleen. It is filed as functional.
For test [19], the target named is T5, Alpha-1A adrenergic receptor. Nature of the test: Binding affinity towards rat submaxillary gland Alpha-1 adrenergic receptor; value ranges from (1.6 -2.5).
Test [20] deals with T2, Alpha-1B adrenergic receptor. In words: Binding affinity towards hamster cloned Alpha-1B adrenergic receptor; value ranges from (6.2 -7.7). The arrangement: species or system Cricetulus griseus.

What is called pKi is the Ki on a negative log10 scale, so that one unit is a factor of ten. Low values mean a high Ki, high ones a low Ki. Take `CS(=O)(=O)Nc1c(O)ccc2c1CCCC2C1=NCCN1` (stereo not drawn): the pKi in test [1] is 5.82; in test [3], 5.54. Further, the Efficacy turned out to be 100% in the test filed under Rattus norvegicus [2] and 88% in the test filed under Oryctolagus cuniculus. The ED20 in the test on Canis familiaris [4] was found to be 0.27 nM/kg. The ED5 with Canis familiaris [5] worked out at 0.16 nM/kg.

For the compound `CCS(=O)(=O)Nc1cccc(Cc2c[nH]cn2)c1`, the NA result in test [6] is “inactive”. The Kb in test [7] was 3.98 µM; in test [8] it was 0.631 µM. Besides, the Efficacy in the test listed under Oryctolagus cuniculus came to 80%. Also, the ED20 in the test with Canis familiaris [4] amounted to 80 nM/kg. This compound returned an ED5 in the test with Canis familiaris [5] of 12 nM/kg. The pKi in [9] was 6.85.

In general, pEC50 refers to the EC50 on a negative log10 scale, so that one unit is a factor of ten. Lower therefore signals a high EC50. Take `C[C@H](N)[C@H](O)c1ccccc1` [(1R,2S)-PHENYLPROPANOLAMINE]: the Efficacy in the test filed under Rattus norvegicus [10] was determined as 34%; in the test listed under Oryctolagus cuniculus, 68%; in the test filed under Rattus norvegicus [14], 91%. In addition, the pKi in test [11] is 5.01; in [12], 5.02; in [15], 5.08. The pEC50 in [13] was 3.55; in test [16] it was 4.24. In addition, the ED20 in the test on Canis familiaris [4] was 330 nM/kg. Moreover, in the test on Canis familiaris [5], the ED5 is 1100 nM/kg.

As for `COc1ccc(OC)c(C(O)CN)c1` (stereo not drawn) [DESGLYMIDODRINE], the pKi in test [17] is 5.77; in [19] it was 5.70; in [20] it was 5.16. The pEC50 was 4.07 in test [13] and 5.72 in test [16]. In addition, the results for the Efficacy in the test filed under Oryctolagus cuniculus, in the test listed under Rattus norvegicus [18] and in the test listed under Rattus norvegicus [14] were 133%, 68% and 106%, respectively. In the test on Canis familiaris [4], the ED20 was found to be 250 nM/kg. In the test on Canis familiaris [5], this compound gave an ED5 of 205 nM/kg.
